Here are results for four compounds from ChEMBL document CHEMBL1155840, “Sesquiterpenes from Celastrus vulcanicola as photosynthetic inhibitors” (J Nat Prod, 2008).

Test [1] deals with Spinacia oleracea. Put plainly: Effect on photosystem 2 interaction site in spinach thylakoid membrane assessed as chlorophil-a fluorescence parameter at 10 uM. Type of test: cell membranes.
In test [2] the test system is Spinacia oleracea. Put plainly: Effect on ATP synthesis in spinach leaves chloroplast assessed as blockade of uncoupled electron transport at 300 uM. Type of test: functional. The gist of the method: (§1)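 Uncoupled electron transport measured in basal medium with 6 mM NH₄Cl as uncoupler. Actinic light came from a projector lamp through a 5 cm 1% CuSO₄ filter for 2 min. Chloroplasts at 20 μg Chl/mL, 20 °C, blank with chloroplasts alone. Activity given as % of control.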

In test [3] the test system is Spinacia oleracea. Put plainly: Effect on uncoupled photosystem 2 in spinach chloroplast assessed as inhibition of electron transport rate of water to sodium silicomolybdate at 200 uM relative to control. On the set-up: scale not given: the % may be the effect or the level left. The gist of the method:
(§2)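 PSII water→silicomolybdate measured in the uncoupled electron flow mixture without MV, plus 200 μM SiMo and 10 μM DCMU. Run at 20 °C with a chloroplast-only blank. Activity given as % of control; average of three replicates.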

Test [4] concerns Spinacia oleracea. Put plainly: Effect on ATP synthesis in spinach leaves chloroplast assessed as blockade of basal electron transport at 50 uM. In kind it is functional. The method in brief: (§3)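 Spinach chloroplasts at 20 μg chlorophyll/mL, illuminated 1 min in basal electron transport medium (3 mL) with 0.05 mM MV as electron acceptor. Run at 20 °C with a chloroplast-only blank. Rates are in μequiv e⁻ h⁻¹ mg⁻¹ Chl; 100% is the control activity.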

Test [5] relates to Spinacia oleracea. The experiment in a line: Effect on ATP synthesis in spinach leaves chloroplast assessed as blockade of phosphorylating electron transport at 50 uM. Type of test: functional. The gist of the method:
(§4)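 Photophosphorylating noncyclic electron transport run as the basal assay (chloroplasts 20 μg Chl/mL, 1 min light, MV acceptor) with 1 mM ADP and 3 mM Pi added. Temperature 20 °C with a chloroplast-only blank. Activity expressed as % of control.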

The subject of test [6] is Spinacia oleracea. Put plainly: Effect on ATP synthesis in spinach leaves chloroplast assessed as blockade of basal electron transport at 300 uM. In kind it is functional. The gist of the method:
as §3

The nature of test [7]: (§5) Inhibition of photosynthetic phosphorylation from water to methyl viologen in spinach leaves chloroplast. To be noted: read-out: I50. Type of test: functional, Spinacia oleracea. The gist of the method:
(§6)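 Isolated spinach chloroplasts (20 μg Chl/mL) osmotically ruptured in 100 mM sorbitol, 10 mM KCl, 5 mM MgCl₂, 0.001 M Na⁺-tricine, with 1 mM ADP, 3 mM Pi and 0.05 mM MV. ATP formed was calculated from light-driven alkalization, back-titrated with HCl. I50 read from concentration-response plots; average of three replicates.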

The test system of test [8] is Spinacia oleracea. The experiment in a line: Effect on uncoupled photosystem 1 in spinach chloroplast assessed as inhibition of electron transport rate of tetramethyl-p-benzohydroquinone to methyl viologen at 100 uM relative to control. On the set-up: scale not given: the % may be the effect or the level left. The gist of the method:
(§7)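 Uncoupled PSI flow TMQH₂→MV monitored polarographically at 20 °C in 3 mL basal electron medium. Additions were 100 μM TMQH₂/300 μM ascorbate, 10 μM DCMU and 6 mM NH₄Cl. Blank with chloroplasts alone; values as % of control; average of three replicates.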

The subject of test [9] is Spinacia oleracea. Put plainly: Effect on uncoupled photosystem 1 in spinach chloroplast assessed as inhibition of electron transport rate of tetramethyl-p-benzohydroquinone to methyl viologen at 50 uM relative to control. On the set-up: scale not given: the % may be the effect or the level left. The gist of the method: as §7
Test [10] relates to Spinacia oleracea. The experiment in a line: Effect on photosystem 2 interaction site in spinach thylakoid membrane assessed as chlorophil-a fluorescence parameter at 150 uM. Type of test: cell membranes. The method in brief:
(§8)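 Freshly lysed spinach chloroplasts (20 μg Chl mL⁻¹) in the basal noncyclic electron transport medium were incubated with the compound for 5 min in the dark at room temperature. Rapid polyphasic Chl a fluorescence of PSII was then recorded at room temperature using a 2 s saturating pulse (2500 μmol […] s⁻¹, 650 nm LEDs). F0, Fm, Fv/Fm and area were read.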

Test [11] deals with Spinacia oleracea. Put plainly: Effect on ATP synthesis in spinach leaves chloroplast assessed as blockade of uncoupled electron transport at 50 uM. In kind it is functional. The gist of the method: as §1
Test [12] deals with Spinacia oleracea. The experiment in a line: Effect on uncoupled photosystem 1 in spinach chloroplast assessed as inhibition of electron transport rate of 2,6-dichlorophenol indophenol to methyl viologen at 50 uM relative to control. Set-up: scale not given: the % may be the effect or the level left. The gist of the method:
(§9)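 Uncoupled PSI flow measured polarographically in 3 mL basal uncoupled medium. Donor was 100 μM DCPIP reduced by 300 μM sodium ascorbate, with 10 μM DCMU to block PSII, 6 mM NH₄Cl and 0.05 mM MV as acceptor. Run at 20 °C; % of control; average of three replicates.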

Test [13] relates to Spinacia oleracea. Put plainly: Inhibition of H+ATPase activity in spinach thylakoid membranes at 300 uM. Type of test: cell membranes. The gist of the method: (§10)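 Thylakoid membrane-bound Mg²⁺-ATPase measured during ATP hydrolysis. Released inorganic phosphate determined colorimetrically.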
Test [14] relates to Spinacia oleracea. Put plainly: Effect on uncoupled photosystem 2 in spinach chloroplast assessed as inhibition of electron transport rate of water to 2,6-dicholorophenol indophenol at 300 uM relative to control. Set-up: scale not given: the % may be the effect or the level left. The method in brief:
(§11)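 Uncoupled PSII water→DCPIP followed as DCPIP-supported O₂ evolution, measured polarographically. Basal medium used 300 μM K₃[Fe(CN)₆] in place of MV, with 1 μM DBMIB, 50 μM DCPIP and 6 mM NH₄Cl. Run at 20 °C; % of control; average of three replicates.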

Test [15] deals with Spinacia oleracea. The experiment in a line: Effect on photosystem 2 interaction site in spinach thylakoid membrane assessed as chlorophil-a fluorescence parameter at 600 uM. In kind it is cell membranes. The gist of the method:
as §8

The subject of test [16] is Spinacia oleracea. The experiment in a line: Effect on uncoupled photosystem 2 in spinach chloroplast assessed as inhibition of electron transport rate of water to 2,6-dicholorophenol indophenol at 200 uM relative to control. Set-up: scale not given: the % may be the effect or the level left. The gist of the method:
as §11

In test [17] the test system is Spinacia oleracea. The experiment in a line: Effect on uncoupled photosystem 2 in spinach chloroplast assessed as inhibition of electron transport rate of water to sodium silicomolybdate at 100 uM relative to control. Set-up: scale not given: the % may be the effect or the level left. The method in brief:
as §2

Test [18] has as its system Spinacia oleracea. The experiment in a line: Effect on uncoupled photosystem 2 in spinach chloroplast assessed as inhibition of electron transport rate of water to sodium silicomolybdate at 50 uM relative to control. Set-up: scale not given: the % may be the effect or the level left. The gist of the method:
as §2

The test system of test [19] is Spinacia oleracea. The experiment in a line: Residual light activated thylakoid membrane bound Mg+ATPase activity in spinach leaves at 300 uM relative to control.
Test [20] concerns Spinacia oleracea. Put plainly: Effect on uncoupled photosystem 1 in spinach chloroplast assessed as inhibition of electron transport rate of 2,6-dichlorophenol indophenol to methyl viologen at 200 uM relative to control. On the set-up: scale not given: the % may be the effect or the level left. The method in brief: as §9
Test [21] concerns Spinacia oleracea. The experiment in a line: Effect on ATP synthesis in spinach leaves chloroplast assessed as blockade of phosphorylating electron transport at 300 uM. Type of test: functional. The method in brief: as §4
Test [22] concerns Spinacia oleracea. Put plainly: Effect on uncoupled photosystem 2 in spinach chloroplast assessed as inhibition of electron transport rate of water to 2,6-dicholorophenol indophenol at 100 uM relative to control. Set-up: scale not given: the % may be the effect or the level left. The method in brief:
as §11

For test [23], the system named is Spinacia oleracea. Put plainly: Effect on photosystem 2 interaction site in spinach thylakoid membrane assessed as chlorophil-a fluorescence parameter at 300 uM. Type of test: cell membranes. The method in brief: as §8
In test [24] the test system is Spinacia oleracea. The experiment in a line: Effect on uncoupled photosystem 1 in spinach chloroplast assessed as inhibition of electron transport rate of tetramethyl-p-benzohydroquinone to methyl viologen at 300 uM relative to control. On the set-up: scale not given: the % may be the effect or the level left. The method in brief:
as §7

Test [25] relates to Spinacia oleracea. The experiment in a line: Effect on uncoupled photosystem 2 in spinach chloroplast assessed as inhibition of electron transport rate of water to sodium silicomolybdate at 300 uM relative to control. On the set-up: scale not given: the % may be the effect or the level left. The method in brief: as §2
The test system of test [26] is Spinacia oleracea. The experiment in a line: Effect on uncoupled photosystem 1 in spinach chloroplast assessed as inhibition of electron transport rate of 2,6-dichlorophenol indophenol to methyl viologen at 300 uM relative to control. Set-up: scale not given: the % may be the effect or the level left. The gist of the method: as §9
For test [27], the system named is Spinacia oleracea. Put plainly: Inhibition of light activated thylakoid membrane bound Mg+ATPase activity in spinach leaves at 100 uM relative to control. Conditions: values are per cent of control. The method in brief: as §10
Test [28] deals with Spinacia oleracea. The experiment in a line: Inhibition of light activated thylakoid membrane bound Mg+ATPase activity in spinach leaves at 200 uM relative to control. To be noted: values are per cent of control. The gist of the method:
as §10

Test [29] relates to Spinacia oleracea. Put plainly: Effect on uncoupled photosystem 1 in spinach chloroplast assessed as inhibition of electron transport rate of tetramethyl-p-benzohydroquinone to methyl viologen at 200 uM relative to control. On the set-up: scale not given: the % may be the effect or the level left. The method in brief: as §7
For test [30], the system named is Spinacia oleracea. The experiment in a line: Effect on uncoupled photosystem 1 in spinach chloroplast assessed as inhibition of electron transport rate of 2,6-dichlorophenol indophenol to methyl viologen at 100 uM relative to control. On the set-up: scale not given: the % may be the effect or the level left. The method in brief:
as §9

In test [31] the test system is Spinacia oleracea. Put plainly: Effect on uncoupled photosystem 2 in spinach chloroplast assessed as inhibition of electron transport rate of water to 2,6-dicholorophenol indophenol at 50 uM relative to control. On the set-up: scale not given: the % may be the effect or the level left. The gist of the method: as §11
Test [32] deals with Spinacia oleracea. The description is as §5. In kind it is functional. The gist of the method: as §6

Calls of active or inactive are those of the source. The rule behind the calls is not given here.

Take `CN(C)C(=O)Nc1ccc(Cl)c(Cl)c1`: the Flu intensity in test [1] is 1200.

As for `CC(=O)O[C@H]1CC[C@](C)(O)[C@]23OC(C)(C)[C@H]([C@H](OC(=O)/C=C/c4ccccc4)[C@H](OC(=O)c4ccccc4)[C@]12C)[C@H]3O`, the inhibition – broadly, how much of the control response was suppressed – stood at 52% in [2]; 83% in [4]; 79% in test [5]; 32% in [6]; 26% in test [11]; 13% in test [13]. In test [21], the inhibition turned out to be 68%. The Activity was found to be 21% in test [3]; 129% in test [8]; 115% in test [9]; 106% in test [12]; 64% in test [14]; 71% in test [16]. In addition, the Activity in test [17] stood at 32%; in [18], 32%; in test [20], 100%; in [22] it was 80%; in [24], 131%; in [25], 11%. Besides, the Activity worked out at 100% in [26], 120% in test [29], 100% in test [30] and 93% in test [31]. Moreover, the IC50 in test [7] worked out at 25 µM. Besides, the figures for the Flu intensity in test [10], in [15] and in [23] were 1220, 875 and 1260, respectively. Besides, the residual activity in test [19] stood at 87%; in [27] it was 91%; in test [28], 89%.

In the case of `CC(=O)O[C@H]1CC[C@](C)(O)[C@]23OC(C)(C)[C@H]([C@H](OC(=O)/C=C/c4ccccc4)[C@H](OC(=O)c4ccccc4)[C@]12C)[C@H]3OC(C)=O`, in [32], the outcome was inactive.

Consider `CC(=O)O[C@H]1CC[C@@H](C)[C@]23OC(C)(C)[C@H]([C@H](OC(=O)/C=C/c4ccccc4)[C@H](OC(=O)c4ccccc4)[C@]12C)[C@H]3O`, for which the IC50 in test [7] worked out at 44 µM.
